Data: ChEMBL document CHEMBL1821567, “Synthesis and glycosidase inhibitory profiles of functionalised morpholines and oxazepanes” (Bioorg Med Chem, 2011)
Activity calls are given as the source filed them. The rule behind the calls is not given here.

What was measured:
[1] = target: T1, Lysosomal acid glucosylceramidase (Homo sapiens, UniProt P04062); test: Uncompetitive inhibition of human beta-glucosidase by Michaelis-Menten kinetics analysis
T1 sequence (P04062 whole entry): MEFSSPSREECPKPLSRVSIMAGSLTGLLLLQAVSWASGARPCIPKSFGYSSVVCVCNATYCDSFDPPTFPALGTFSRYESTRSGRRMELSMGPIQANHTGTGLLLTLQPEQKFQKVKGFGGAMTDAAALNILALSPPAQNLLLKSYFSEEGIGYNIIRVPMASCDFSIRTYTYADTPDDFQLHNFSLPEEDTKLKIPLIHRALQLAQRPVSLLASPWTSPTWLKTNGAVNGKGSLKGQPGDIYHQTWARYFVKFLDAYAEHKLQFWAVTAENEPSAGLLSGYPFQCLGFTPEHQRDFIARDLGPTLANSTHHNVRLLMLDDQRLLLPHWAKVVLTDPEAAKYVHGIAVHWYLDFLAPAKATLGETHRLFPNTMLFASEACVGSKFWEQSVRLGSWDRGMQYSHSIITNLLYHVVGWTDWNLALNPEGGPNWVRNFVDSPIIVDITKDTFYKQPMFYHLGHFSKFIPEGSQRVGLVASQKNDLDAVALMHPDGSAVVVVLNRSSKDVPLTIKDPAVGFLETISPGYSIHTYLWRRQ

[2] = system: Saccharomyces cerevisiae; test: Inhibition of Saccharomyces cerevisiae alpha-D-glucosidase at 1 mg/ml after 10 to 20 mins
Procedure, shortened: (§1)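 Enzyme was pre-incubated with test solution at 1 mg/ml, or dH2O for controls, for 10–20 min at 27 °C. Substrate was added and incubation continued for the same time at 27 °C. The reaction was stopped with glycine solution and read at 405 nm. Each sample and control ran in three wells at the enzyme's optimal pH. Values are % inhibition.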

[3] = system: Geobacillus stearothermophilus; test: Inhibition of Bacillus stearothermophilus alpha-D-glucosidase at 1 mg/ml after 10 to 20 mins; procedure, shortened: as §1
[4] = system: Oryza sativa; test: Inhibition of rice alpha-D-glucosidase at 1 mg/ml after 10 to 20 mins; procedure, shortened: as §1
[5] = system: Prunus; test: Inhibition of almond beta-D-glucosidase at 1 mg/ml after 10 to 20 mins; procedure, shortened: as §1
[6] = system: Canavalia ensiformis; test: Inhibition of jack bean alpha-D-mannosidase at 1 mg/ml after 10 to 20 mins; procedure, shortened: as §1
[7] = system: Cellulomonas fimi; test: Inhibition of Cellulomonas fimi beta-D-mannosidase at 1 mg/ml after 10 to 20 mins; procedure, shortened: as §1
[8] = species: Bos taurus; test: Inhibition of bovine kidney N-acetyl-beta-D-glucosaminidase at 1 mg/ml after 10 to 20 mins; procedure, shortened: as §1
[9] = target: Alpha-galactosidase (Coffea arabica) (UniProt Q42656); test: Inhibition of green coffee beans alpha-D-galactosidase at 1 mg/ml after 10 to 20 mins; procedure, shortened: as §1
Chain of Alpha-galactosidase (Coffea arabica) (Q42656 16-378 limits assumed): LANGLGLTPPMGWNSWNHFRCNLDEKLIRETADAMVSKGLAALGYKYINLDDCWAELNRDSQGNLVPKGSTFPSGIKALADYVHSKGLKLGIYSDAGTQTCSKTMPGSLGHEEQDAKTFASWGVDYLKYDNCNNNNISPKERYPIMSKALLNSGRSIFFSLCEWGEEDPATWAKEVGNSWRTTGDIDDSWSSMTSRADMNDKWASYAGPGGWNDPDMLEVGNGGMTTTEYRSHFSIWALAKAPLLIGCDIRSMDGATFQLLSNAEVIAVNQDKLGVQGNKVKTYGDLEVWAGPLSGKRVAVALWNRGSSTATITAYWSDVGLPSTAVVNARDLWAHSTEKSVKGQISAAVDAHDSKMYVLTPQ

[10] = target: T2, Beta-galactosidase (Bos taurus) (UniProt Q58D55); test: Inhibition of bovine kidney beta-D-galactosidase at 1 mg/ml after 10 to 20 mins; procedure, shortened: as §1
T2 sequence (whole entry): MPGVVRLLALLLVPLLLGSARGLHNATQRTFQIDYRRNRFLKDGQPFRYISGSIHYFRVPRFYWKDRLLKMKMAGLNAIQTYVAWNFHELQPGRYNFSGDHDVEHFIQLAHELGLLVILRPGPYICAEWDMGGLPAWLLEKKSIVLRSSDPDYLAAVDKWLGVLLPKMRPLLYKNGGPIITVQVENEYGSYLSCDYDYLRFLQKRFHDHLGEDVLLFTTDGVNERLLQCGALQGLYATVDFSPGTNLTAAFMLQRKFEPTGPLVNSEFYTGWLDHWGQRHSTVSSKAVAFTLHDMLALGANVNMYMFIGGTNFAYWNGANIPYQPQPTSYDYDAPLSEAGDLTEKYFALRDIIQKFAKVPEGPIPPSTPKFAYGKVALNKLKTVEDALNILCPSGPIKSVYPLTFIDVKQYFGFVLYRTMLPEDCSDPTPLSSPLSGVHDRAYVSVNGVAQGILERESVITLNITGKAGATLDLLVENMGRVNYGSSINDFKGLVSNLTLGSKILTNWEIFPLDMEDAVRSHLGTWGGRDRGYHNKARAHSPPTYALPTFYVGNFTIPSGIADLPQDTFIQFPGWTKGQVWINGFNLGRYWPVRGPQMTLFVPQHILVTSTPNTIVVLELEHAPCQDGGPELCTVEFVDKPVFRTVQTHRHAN

[11] = system: Penicillium decumbens; test: Inhibition of Penicillium decumbens naringinase at 1 mg/ml after 10 to 20 mins; procedure, shortened: as §1
[12] = target: T3, Beta-galactosidase (Bos taurus, UniProt Q58D55); test: Inhibition of bovine kidney beta-D-galactosidase after 10 to 20 mins
T3 sequence (Q58D55 whole entry): T2 sequence (whole entry)
Procedure, shortened: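 Bovine kidney β-D-galactosidase was pre-incubated with test solution, or dH2O for controls, for 10–20 min at 27 °C. Substrate was added for a further 10–20 min at 27 °C, then glycine solution, and absorbance at 405 nm. Wells were run in triplicate. Ki and inhibition mode came from Lineweaver–Burk double-reciprocal slopes.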

[13] = Inhibition of alpha-glucosidase

Q: Which Ki [1] does the source give for `OCCC(O)CN1CCOCC1` (stereo not drawn) here?
A: The Ki was 640 µM.

Q: What does the source list for `CCCN1C[C@@H](CO)O[C@H](OC)C1`?
A: inhibition [2]: 8%; inhibition [3]: 9%; inhibition [4]: inactive; inhibition [5]: inactive; inhibition [6]: inactive; inhibition [7]: inactive; inhibition [8]: inactive; inhibition [9]: inactive; inhibition [10]: 54%; inhibition [11]: 9%; IC50 [12]: 75.5 µM

Q: For `CCCCN1C[C@@H](CO)O[C@H](OC)C1`, which inhibition [2] is on record?
A: The inhibition was “inactive”.

Q: What about the inhibition [3] of the same compound?
A: Its inhibition is “inactive”.

Q: What about the inhibition [4] of the same compound?
A: Its inhibition is “inactive”.

Q: What about the inhibition [5] of the same compound?
A: The inhibition was “inactive”.

Q: And the inhibition [6]?
A: Its inhibition is “inactive”.

Q: What about the inhibition [7] of the same compound?
A: Its inhibition is “inactive”.

Q: And the inhibition [8]?
A: Its inhibition is 8%.

Q: And the inhibition [9]?
A: The inhibition was “inactive”.

Q: And the inhibition [10]?
A: The inhibition was 45%.

Q: And the inhibition [11]?
A: Its inhibition is 7%.

Q: What about the IC50 [12] of the same compound?
A: Its IC50 is 70.3 µM.

Q: What does the source list for `CO[C@@H]1CN(C)C[C@@H](CO)O1`?
A: inhibition [2]: 24%; inhibition [3]: inactive; inhibition [4]: inactive; inhibition [5]: inactive; inhibition [6]: inactive; inhibition [7]: inactive; inhibition [8]: inactive; inhibition [9]: inactive; inhibition [10]: 48%; inhibition [11]: inactive; IC50 [12]: 88.6 µM; Ki [12]: 126 µM

Q: Which inhibition [2] does the source give for `CO[C@H]1O[C@H](CO)CNC[C@H]1O` here?
A: The inhibition was “inactive”.

Q: What about the inhibition [3] of the same compound?
A: Its inhibition is 8%.

Q: What about the inhibition [4] of the same compound?
A: Its inhibition is “inactive”.

Q: What about the inhibition [5] of the same compound?
A: The inhibition was “inactive”.

Q: And the inhibition [6]?
A: The inhibition was “inactive”.

Q: What about the inhibition [7] of the same compound?
A: The inhibition was “inactive”.

Q: And the inhibition [8]?
A: Its inhibition is 9%.

Q: And the inhibition [9]?
A: Its inhibition is 6%.

Q: And the inhibition [10]?
A: Its inhibition is 16%.

Q: And the inhibition [11]?
A: The inhibition was “inactive”.

Q: Which inhibition [2] does the source give for `COC(=O)C(Cc1ccc(O)cc1)N1C[C@@H](CO)O[C@H](OC)[C@H](O)C1` (stereo partly drawn) here?
A: The inhibition was “inactive”.

Q: And the inhibition [3]?
A: Its inhibition is “inactive”.

Q: And the inhibition [4]?
A: The inhibition was “inactive”.

Q: What about the inhibition [5] of the same compound?
A: Its inhibition is “inactive”.

Q: And the inhibition [6]?
A: The inhibition was “inactive”.

Q: What about the inhibition [7] of the same compound?
A: Its inhibition is “inactive”.

Q: And the inhibition [8]?
A: Its inhibition is “inactive”.

Q: What about the inhibition [9] of the same compound?
A: Its inhibition is “inactive”.

Q: What about the inhibition [10] of the same compound?
A: Its inhibition is “inactive”.

Q: What about the inhibition [11] of the same compound?
A: Its inhibition is “inactive”.

Q: For `CCCCN1C[C@@H](CO)O[C@H](OC)[C@H](O)C1`, which inhibition [2] is on record?
A: The inhibition was 8%.

Q: What about the inhibition [3] of the same compound?
A: The inhibition was “inactive”.

Q: What about the inhibition [4] of the same compound?
A: Its inhibition is “inactive”.

Q: And the inhibition [5]?
A: The inhibition was “inactive”.

Q: What about the inhibition [6] of the same compound?
A: The inhibition was “inactive”.

Q: What about the inhibition [7] of the same compound?
A: The inhibition was “inactive”.

Q: And the inhibition [8]?
A: The inhibition was 32%.

Q: And the inhibition [9]?
A: Its inhibition is “inactive”.

Q: And the inhibition [10]?
A: Its inhibition is 23%.

Q: What about the inhibition [11] of the same compound?
A: The inhibition was “inactive”.

Q: With `OC[C@H]1CNC[C@@H](O)[C@@H]1O` as the compound, how does the INH [13] read?
A: Its INH is 86 µM.

Q: For `COC(=O)C(Cc1ccccc1)N1C[C@@H](CO)O[C@H](OC)[C@H](O)C1` (stereo partly drawn), which inhibition [2] is on record?
A: The inhibition was “inactive”.

Q: What about the inhibition [3] of the same compound?
A: The inhibition was “inactive”.

Q: And the inhibition [4]?
A: The inhibition was “inactive”.

Q: What about the inhibition [5] of the same compound?
A: The inhibition was “inactive”.

Q: What about the inhibition [6] of the same compound?
A: Its inhibition is “inactive”.

Q: And the inhibition [7]?
A: Its inhibition is “inactive”.

Q: And the inhibition [8]?
A: The inhibition was “inactive”.

Q: What about the inhibition [9] of the same compound?
A: Its inhibition is “inactive”.

Q: What about the inhibition [10] of the same compound?
A: Its inhibition is “inactive”.

Q: And the inhibition [11]?
A: Its inhibition is “inactive”.

Q: Which inhibition [2] does the source give for `CO[C@@H]1CN(O)C[C@@H](CO)O1` here?
A: Its inhibition is 58%.

Q: And the inhibition [3]?
A: The inhibition was “inactive”.

Q: And the inhibition [4]?
A: Its inhibition is 29%.

Q: And the inhibition [5]?
A: Its inhibition is “inactive”.

Q: What about the inhibition [6] of the same compound?
A: The inhibition was “inactive”.

Q: What about the inhibition [7] of the same compound?
A: Its inhibition is “inactive”.

Q: What about the inhibition [8] of the same compound?
A: Its inhibition is 72%.

Q: What about the inhibition [9] of the same compound?
A: Its inhibition is “inactive”.

Q: What about the inhibition [10] of the same compound?
A: Its inhibition is 82%.

Q: And the inhibition [11]?
A: The inhibition was “inactive”.

Q: What about the IC50 [12] of the same compound?
A: Its IC50 is 30.6 µM.

Q: What about the Ki [12] of the same compound?
A: Its Ki is 20.2 µM.
